Tests used:
Rattus norvegicus [1] = assay: Antiinflammatory activity in rat assessed as inhibition of formalin-induced paw oedema at 100 mg/kg, ip; type: functional; conditions: route intraperitoneal
Method in brief: (§1)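 Albino rats of either sex, six per group, with plain 2% CMC as control. Formalin injected into the paw to induce oedema. Paw volume measured by plethysmograph (mercury displacement) immediately after injection (0 h), then at 0.5, 1, 2, 4, 8, 12 and 24 h. Results given as % inhibition of inflammation. P < 0.05 taken as significant.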

Rattus norvegicus [2] = assay: Antiinflammatory activity in rat assessed as inhibition of formalin-induced paw oedema at 100 mg/kg, ip after 0.5 hrs; type: functional; conditions: route intraperitoneal; method in brief: as §1
Mus musculus [3] = assay: Analgesic activity in Albino mouse assessed as inhibition of acetic acid-induced writhing responses at 100 mg/kg, po; parameters: scale not given: the % may be the effect or the level left
Rattus norvegicus [4] = assay: Antiinflammatory activity in rat assessed as inhibition of formalin-induced paw oedema at 100 mg/kg, ip after 1 hr; type: functional; conditions: route intraperitoneal; method in brief: as §1
Rattus norvegicus [5] = assay: Antiinflammatory activity in rat assessed as inhibition of formalin-induced paw oedema at 100 mg/kg, ip after 24 hrs; type: functional; conditions: route intraperitoneal; method in brief: as §1
Rattus norvegicus [6] = assay: Antiinflammatory activity in rat assessed as inhibition of formalin-induced paw oedema at 100 mg/kg, ip after 8 hrs; type: functional; conditions: route intraperitoneal; method in brief: as §1
Rattus norvegicus [7] = assay: Antiinflammatory activity in rat assessed as inhibition of formalin-induced paw oedema at 100 mg/kg, ip after 2 hrs; type: functional; conditions: route intraperitoneal; method in brief: as §1
Rattus norvegicus [8] = assay: Antiinflammatory activity in rat assessed as inhibition of formalin-induced paw oedema at 100 mg/kg, ip after 4 hrs; type: functional; conditions: route intraperitoneal; method in brief: as §1
Rattus norvegicus [9] = assay: Antiinflammatory activity in rat assessed as inhibition of formalin-induced paw oedema at 100 mg/kg, ip after 12 hrs; type: functional; conditions: route intraperitoneal; method in brief: as §1
Mus musculus [10] = assay: Acute toxicity in Albino mouse at 100 mg/kg after 24 hrs; type: functional, organism-based; parameters: dose 100 mg/kg
Method in brief: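 Albino mice (20–25 g), fasted overnight, dosed across 1000–100 mg/kg body weight and watched for 24 h for signs of acute toxicity, e.g. raised or lowered motor activity, tremors, convulsion, sedation, lacrimation.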

Structure (SMILES)	inhibition in vivo at 100 mg/kg (Rattus norvegicus [1]) [%]	inhibition in vivo at 100 mg/kg (Rattus norvegicus [2]) [%]	Activity (Mus musculus [3]) [%]	inhibition in vivo at 100 mg/kg (Rattus norvegicus [4]) [%]	inhibition in vivo at 100 mg/kg (Rattus norvegicus [5]) [%]	inhibition in vivo at 100 mg/kg (Rattus norvegicus [6]) [%]	inhibition in vivo at 100 mg/kg (Rattus norvegicus [7]) [%]	inhibition in vivo at 100 mg/kg (Rattus norvegicus [8]) [%]	inhibition in vivo at 100 mg/kg (Rattus norvegicus [9]) [%]	Activity (Mus musculus [10])
CC(=O)Oc1ccccc1C(=O)O [ASPIRIN]	5.97	9.76	81.56	17.1	17.4	39.7	29.9	49.9	22.2	–
O=c1cc(CNc2nc(-c3cc4cc(Br)ccc4oc3=O)cs2)c2cc(Cl)ccc2[nH]1	3.03	4.11	88.89	4.42	9.08	28.6	5.26	19.8	15.6	Not toxic
Cc1cccc2c(CNc3nc(-c4cc5cc(Br)cc(Br)c5oc4=O)cs3)cc(=O)[nH]c12	2.65	3.65	62.73	11.3	9.78	33.7	16.3	22.7	16.7	Not toxic
O=c1cc(CNc2nc(-c3cc4cc(Br)cc(Br)c4oc3=O)cs2)c2cc(Cl)ccc2[nH]1	2.85	6.75	48.7	13.8	9.35	21.9	17.8	29.8	14.4	Not toxic
Cc1cccc2c(CNc3nc(-c4cc5cc(Br)ccc5oc4=O)cs3)cc(=O)[nH]c12	1.6	3.12	35.05	8.76	16.9	18.5	9.19	14.5	24.1	Not toxic
O=c1cc(CNc2nc(-c3cc4ccccc4oc3=O)cs2)c2ccc(Cl)cc2[nH]1	–	–	–	–	–	–	–	–	–	Not toxic
O=c1cc(CNc2nc(-c3cc4cc(Br)cc(Br)c4oc3=O)cs2)c2ccc(Cl)cc2[nH]1	2.89	3.27	78.22	12.6	10.6	41.5	13	34.5	18.7	Not toxic
O=c1cc(CNc2nc(-c3cc4cc(Br)ccc4oc3=O)cs2)c2ccc(Cl)cc2[nH]1	2.4	5.26	64.94	5.8	18.4	24.5	9.09	13.3	23.2	Not toxic
O=c1cc(CNc2nc(-c3cc4ccccc4oc3=O)cs2)c2cc(Cl)ccc2[nH]1	–	–	–	–	–	–	–	–	–	Not toxic
Cc1cccc2c(CNc3nc(-c4cc5ccccc5oc4=O)cs3)cc(=O)[nH]c12	–	–	–	–	–	–	–	–	–	Not toxic

Reference: ChEMBL document CHEMBL1147877, “Synthesis of novel triheterocyclic thiazoles as anti-inflammatory and analgesic agents” (2007)
